# According to ChEMBL document CHEMBL5058577, “EUbOPEN Chemogenomics Library 2 (Multiplex)” (2022):
# Test system: Fibroblast
# Experiment: Multiplex assay against human fibroblast
# Format: toxicity, cell-based
# How it was run: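 Phenotypes for tubulin, mitochondrial mass and membrane permeability are expressed as per cents of healthy-nucleus cells. Cells were stained live at seeding with Hoechst33342, BioTracker Green Microtubule Cytoskeleton Dye, MitoTracker Red and Annexin V Alexa Fluor 680, then imaged after compound addition on a CQ1 microscope at 37°C and 5% CO2. Machine-learning gating in CellPathfinder separated Hoechst high-intensity objects from normal cells, divided normal cells by nuclear state (healthy, pyknosed, fragmented) and divided pyknosed cells into mitotic or apoptotic.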
# [1] = 12 h, 1 µM, compound concentration 1 uM, replicate 1
# [2] = 12 h, 1 µM, compound concentration 1 uM, replicate 2
# [3] = 12 h, 10 µM, compound concentration 10 uM, replicate 1
# [4] = 12 h, 10 µM, compound concentration 10 uM, replicate 2
# [5] = 24 h, 1 µM, compound concentration 1 uM, replicate 1
# [6] = 24 h, 1 µM, compound concentration 1 uM, replicate 2
# [7] = 24 h, 10 µM, compound concentration 10 uM, replicate 1
# [8] = 24 h, 10 µM, compound concentration 10 uM, replicate 2
# [9] = 48 h, 1 µM, compound concentration 1 uM, replicate 1
# [10] = 48 h, 1 µM, compound concentration 1 uM, replicate 2
# [11] = 48 h, 10 µM, compound concentration 10 uM, replicate 1
# [12] = 48 h, 10 µM, compound concentration 10 uM, replicate 2
compound,measurement,setting,value
O=C(NCC(=O)N1CC[C@H](N[C@H]2CC[C@@](O)(c3ccc(-c4ncccn4)cn3)CC2)C1)c1cccc(C(F)(F)F)c1 [PF-4136309],Population Apoptotic (%),[1],53%
same,Population Fragmented Nuclei (%),[1],13%
same,Population Healthy Nuclei (%),[1],63%
same,Population Hoechst High Intensity Objects (%),[1],2%
same,Population Membrane Permeable-Phenotype (%),[1],1%
same,Population Mitochondria Different-Phenotype (%),[1],4%
same,Population Mitotic Cells (%),[1],46%
same,Population Normal (%),[1],97%
same,Population Pyknosed Nuclei (%),[1],23%
same,Population Tubulin-Different-Phenotype (%),[1],28%
same,Total Cell Count,[1],142
same,Population Apoptotic (%),[2],22%
same,Population Fragmented Nuclei (%),[2],25%
same,Population Healthy Nuclei (%),[2],52%
same,Population Hoechst High Intensity Objects (%),[2],5%
same,Population Membrane Permeable-Phenotype (%),[2],13%
same,Population Mitochondria Different-Phenotype (%),[2],7%
same,Population Mitotic Cells (%),[2],77%
same,Population Normal (%),[2],94%
same,Population Pyknosed Nuclei (%),[2],21%
same,Population Tubulin-Different-Phenotype (%),[2],60%
same,Total Cell Count,[2],152
same,Population Apoptotic (%),[3],60%
same,Population Fragmented Nuclei (%),[3],18%
same,Population Healthy Nuclei (%),[3],69%
same,Population Hoechst High Intensity Objects (%),[3],2%
same,Population Membrane Permeable-Phenotype (%),[3],0%
same,Population Mitochondria Different-Phenotype (%),[3],11%
same,Population Mitotic Cells (%),[3],40%
same,Population Normal (%),[3],97%
same,Population Pyknosed Nuclei (%),[3],12%
same,Population Tubulin-Different-Phenotype (%),[3],46%
same,Total Cell Count,[3],210
same,Population Apoptotic (%),[4],25%
same,Population Fragmented Nuclei (%),[4],24%
same,Population Healthy Nuclei (%),[4],52%
same,Population Hoechst High Intensity Objects (%),[4],5%
same,Population Membrane Permeable-Phenotype (%),[4],4%
same,Population Mitochondria Different-Phenotype (%),[4],6%
same,Population Mitotic Cells (%),[4],75%
same,Population Normal (%),[4],94%
same,Population Pyknosed Nuclei (%),[4],23%
same,Population Tubulin-Different-Phenotype (%),[4],44%
same,Total Cell Count,[4],128
same,Population Apoptotic (%),[5],61%
same,Population Fragmented Nuclei (%),[5],14%
same,Population Healthy Nuclei (%),[5],60%
same,Population Hoechst High Intensity Objects (%),[5],2%
same,Population Membrane Permeable-Phenotype (%),[5],1%
same,Population Mitochondria Different-Phenotype (%),[5],4%
same,Population Mitotic Cells (%),[5],38%
same,Population Normal (%),[5],97%
same,Population Pyknosed Nuclei (%),[5],25%
same,Population Tubulin-Different-Phenotype (%),[5],32%
same,Total Cell Count,[5],139
same,Population Apoptotic (%),[6],45%
same,Population Fragmented Nuclei (%),[6],33%
same,Population Healthy Nuclei (%),[6],52%
same,Population Hoechst High Intensity Objects (%),[6],4%
same,Population Membrane Permeable-Phenotype (%),[6],16%
same,Population Mitochondria Different-Phenotype (%),[6],1%
same,Population Mitotic Cells (%),[6],55%
same,Population Normal (%),[6],95%
same,Population Pyknosed Nuclei (%),[6],14%
same,Population Tubulin-Different-Phenotype (%),[6],52%
same,Total Cell Count,[6],148
same,Population Apoptotic (%),[7],36%
same,Population Fragmented Nuclei (%),[7],15%
same,Population Healthy Nuclei (%),[7],72%
same,Population Hoechst High Intensity Objects (%),[7],3%
same,Population Membrane Permeable-Phenotype (%),[7],0%
same,Population Mitochondria Different-Phenotype (%),[7],10%
same,Population Mitotic Cells (%),[7],63%
same,Population Normal (%),[7],96%
same,Population Pyknosed Nuclei (%),[7],11%
same,Population Tubulin-Different-Phenotype (%),[7],34%
same,Total Cell Count,[7],203
same,Population Apoptotic (%),[8],30%
same,Population Fragmented Nuclei (%),[8],29%
same,Population Healthy Nuclei (%),[8],48%
same,Population Hoechst High Intensity Objects (%),[8],2%
same,Population Membrane Permeable-Phenotype (%),[8],6%
same,Population Mitochondria Different-Phenotype (%),[8],4%
same,Population Mitotic Cells (%),[8],70%
same,Population Normal (%),[8],97%
same,Population Pyknosed Nuclei (%),[8],22%
same,Population Tubulin-Different-Phenotype (%),[8],52%
same,Total Cell Count,[8],139
same,Population Apoptotic (%),[9],58%
same,Population Fragmented Nuclei (%),[9],26%
same,Population Healthy Nuclei (%),[9],49%
same,Population Hoechst High Intensity Objects (%),[9],2%
same,Population Membrane Permeable-Phenotype (%),[9],2%
same,Population Mitochondria Different-Phenotype (%),[9],2%
same,Population Mitotic Cells (%),[9],41%
same,Population Normal (%),[9],97%
same,Population Pyknosed Nuclei (%),[9],24%
same,Population Tubulin-Different-Phenotype (%),[9],27%
same,Total Cell Count,[9],149
same,Population Apoptotic (%),[10],50%
same,Population Fragmented Nuclei (%),[10],36%
same,Population Hoechst High Intensity Objects (%),[10],4%
same,Population Membrane Permeable-Phenotype (%),[10],7%
same,Population Mitochondria Different-Phenotype (%),[10],4%
same,Population Mitotic Cells (%),[10],50%
same,Population Normal (%),[10],95%
same,Population Pyknosed Nuclei (%),[10],13%
same,Population Tubulin-Different-Phenotype (%),[10],46%
same,Total Cell Count,[10],137
same,Population Apoptotic (%),[11],47%
same,Population Fragmented Nuclei (%),[11],18%
same,Population Healthy Nuclei (%),[11],72%
same,Population Hoechst High Intensity Objects (%),[11],6%
same,Population Membrane Permeable-Phenotype (%),[11],0%
same,Population Mitochondria Different-Phenotype (%),[11],15%
same,Population Mitotic Cells (%),[11],52%
same,Population Normal (%),[11],93%
same,Population Pyknosed Nuclei (%),[11],9%
same,Population Tubulin-Different-Phenotype (%),[11],47%
same,Total Cell Count,[11],195
same,Population Apoptotic (%),[12],63%
same,Population Fragmented Nuclei (%),[12],31%
same,Population Healthy Nuclei (%),[12],52%
same,Population Membrane Permeable-Phenotype (%),[12],6%
same,Population Mitochondria Different-Phenotype (%),[12],6%
same,Population Mitotic Cells (%),[12],36%
same,Population Pyknosed Nuclei (%),[12],15%
same,Population Tubulin-Different-Phenotype (%),[12],54%
same,Total Cell Count,[12],129
